CHT allo act – CHT positive allosteric modulators, primary screen, cell-based, membrane potential dye, choline EC20. High affinity choline transporter 1 (Homo sapiens), Q9GZV3. CHT-expressing cells; stronger effect = higher value; LV-AA mutant CHT in HEK293 cells. B-score at 10 µM. 310,000 tested, 0.49% active. AID 488977, 2010;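 active = initial fluorescence not abnormally high and integrated response B-score, plate-corrected, over 3 SD above library mean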
Target sequence (Q9GZV3 whole entry, looked up): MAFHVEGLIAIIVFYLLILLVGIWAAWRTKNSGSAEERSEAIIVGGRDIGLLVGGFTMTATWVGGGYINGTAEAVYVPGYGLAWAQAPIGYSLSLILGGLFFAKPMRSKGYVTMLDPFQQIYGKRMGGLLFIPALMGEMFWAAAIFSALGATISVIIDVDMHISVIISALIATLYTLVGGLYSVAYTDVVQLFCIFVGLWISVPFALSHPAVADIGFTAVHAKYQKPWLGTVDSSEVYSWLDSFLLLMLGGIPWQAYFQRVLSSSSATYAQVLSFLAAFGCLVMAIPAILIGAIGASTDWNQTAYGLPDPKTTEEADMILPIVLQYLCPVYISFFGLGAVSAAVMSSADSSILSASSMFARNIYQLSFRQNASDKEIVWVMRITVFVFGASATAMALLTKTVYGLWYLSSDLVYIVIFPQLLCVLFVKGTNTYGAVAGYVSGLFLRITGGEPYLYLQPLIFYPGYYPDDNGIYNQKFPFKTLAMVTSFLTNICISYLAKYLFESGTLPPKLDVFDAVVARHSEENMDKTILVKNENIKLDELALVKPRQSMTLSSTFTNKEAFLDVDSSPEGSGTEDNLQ
T cruzi repl – inhibitors of intracellular T. cruzi growth, primary screen, luminescence, NIH3T3 host cells. T. cruzi beta-gal in NIH3T3, 90 h. inhibition, % (test concentration not listed). 300,000 tested, 1.4% active;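 active = mean inhibition across valid replicates above about 55%, limit read from the data; inconclusive = mean below that limit but half or more replicates reach it; inactive = mean below it, under half of replicates reach it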;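 note: signal also drops with host cell toxicity which is not excluded here; 0% = plate median of DMSO wells and 100% = zero luminescence signal; higher percent means less beta-gal luminescence so fewer parasites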
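System: Mouse NIH/3T3 fibroblasts infected with β-gal-expressing T. cruzi Tulahuen C4 | Quantity: NIH/3T3 cells, 5,000 per well | Reagent: 5000 reporter trypomastigotes per well | Dosing: Compound pinned at 50 nL/well, DMSO | Schedule: 3 h host attachment, then at least 90 h co-culture | Detection: GalScreen luminescence, 60 min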
CHT inh – inhibitors of human choline transporter CHT; High affinity choline transporter 1 (Homo sapiens), Q9GZV3; B-score at 10 µM; CHT-expressing cells, membrane potential dye, choline response; stronger effect = lower value; 310,000 tested, 0.86% active;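 active = B-score over 3 SD under the library average, and starting fluorescence ratio not unusually high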;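 note: choline stimulus applied at its EC90 after an EC20 pre-addition; B-score computed on integrated fluorescence ratio after choline addition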
PolyA inhibitor – polyadenylation inhibitors in yeast reporter cells, primary screen, luminescence, S. cerevisiae; activity score, % at 12 µM; S. cerevisiae SKY197-pL101 polyadenylation reporter, beta-gal luminescence; efflux-impaired pdr1/pdr3 knockout yeast; score 100 = 6 SD above DMSO; AID 1875, 2009; 300,000 tested, 0.02% active;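 active = lowest replicate activity score at least 50, where 100 means six control SD above control mean; inconclusive = lowest score under 50 but half or more replicates reach 50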;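 note: yeast exposed to compound for 9 h at 30 °C; higher score means more reporter readthrough which indicates perturbed polyadenylation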
Starred values were filed as active, the others as inactive; ! = not confirmed by another sample. Compounds with a hit are over-represented: about 2.6% of the library has one in this group of screens.

Screening O=[N+]([O-])c1cc(-c2nnc(C34CC5CC(CC(C5)C3)C4)o2)cc([N+](=O)[O-])c1 returned CHT allo act inactive, T cruzi repl 57*, CHT inh inactive and PolyA inhibitor -50.
For O=C(COC(=O)c1ccccc1NC(=O)c1ccccc1)c1ccc([N+](=O)[O-])cc1 the results were CHT allo act 6.4*, T cruzi repl 5, CHT inh inactive and PolyA inhibitor -8.
COc1ccc(CN=Cc2[nH]c3ccc(Br)c(Cl)c3c2O)cc1 was read as CHT allo act inactive, T cruzi repl 55*, CHT inh inactive and PolyA inhibitor -14.
Screening O=S(=O)(Nc1ccc(-c2csc(-c3ccccc3)n2)cc1)c1ccc(F)cc1 returned CHT allo act inactive, T cruzi repl 68*, CHT inh inactive and PolyA inhibitor 18.
`O=[N+]([O-])c1ccc(C[n+]2cccc3ccc4cccnc4c32)cc1` gave CHT allo act inactive, T cruzi repl -4, CHT inh inactive and PolyA inhibitor -13.
For CCOCCCNC(=O)c1ccc(N2CCCC2)c(NS(=O)(=O)c2ccc(C)cc2)c1 the results were CHT allo act inactive, T cruzi repl -17, CHT inh inactive and PolyA inhibitor 8.
`COC(=O)c1ccc(CN(c2ccc(C(=O)O)c(O)c2)S(=O)(=O)c2ccc(Cl)c([N+](=O)[O-])c2)cc1` gave CHT allo act inactive, T cruzi repl -3, CHT inh inactive and PolyA inhibitor -1.
`COC(=O)c1ccc(Oc2ccc(S(=O)(=O)N3CCCCC3)cc2N)cc1` gave CHT allo act inactive, T cruzi repl 7, CHT inh inactive and PolyA inhibitor -11.
For O=C(Nc1cccc(-n2cccn2)c1)C1CCCN(Cc2ccccc2F)C1 (stereo not given) the results were CHT allo act inactive, T cruzi repl 11, CHT inh inactive and PolyA inhibitor -11.
Cc1csc(NC(=O)CCC(=O)N(CC(=O)NC2CCCC2)Cc2ccccc2)n1 was read as CHT allo act inactive, T cruzi repl 1, CHT inh inactive and PolyA inhibitor 2.
CC(NC(=S)Nc1ccccc1C(F)(F)F)C1CC2CCC1C2 (stereo not given) was read as CHT allo act inactive, T cruzi repl -2, CHT inh inactive and PolyA inhibitor 16.
O=C(N/N=C/c1cc(Cl)ccc1O)C(=O)Nc1ccccc1OC(F)(F)C(F)F was read as CHT allo act inactive and CHT inh inactive.
`COc1ccc(N(C(=O)c2cccnc2)S(=O)(=O)c2ccc(Cl)cc2)cc1` gave CHT allo act inactive, T cruzi repl -4, CHT inh inactive and PolyA inhibitor -13.
`Oc1c(C(Nc2cccc(C(F)(F)F)c2)c2ccncc2)ccc2cccnc12` (stereo not given) gave CHT allo act inactive, T cruzi repl 79*, CHT inh inactive and PolyA inhibitor -3.
Screening COc1ccc(NC(=O)c2cc(-c3cccnc3)nc3c(C)c(C)ccc23)c(OC)c1 returned CHT allo act inactive, T cruzi repl 56*, CHT inh inactive and PolyA inhibitor -7.
Screening O=C(Nc1ccccc1-c1nc2ccccc2[nH]1)c1ccc(N2C(=O)CCC2=O)cc1 returned CHT allo act inactive, T cruzi repl 19, CHT inh inactive and PolyA inhibitor -1.
For CCc1ccc2nc(N(CCN(C)C)C(=O)c3ccc4ncsc4c3)sc2c1 the results were CHT allo act inactive, T cruzi repl 64*, CHT inh inactive and PolyA inhibitor 18.
`CC1CCCN(C(=O)c2ccc3c(c2NCCO)C(=O)c2ccccc2C3=O)C1` (stereo not given) gave CHT allo act inactive, T cruzi repl 18, CHT inh -5.4* and PolyA inhibitor -3.
Screening CCCCNc1c(-c2ccc(SC3CCCCC3)cc2)nc2ccccn12 returned CHT allo act inactive, T cruzi repl 71*, CHT inh inactive and PolyA inhibitor 20.
C/C(=N\NC(=O)c1cc(-c2cccc([N+](=O)[O-])c2)n[nH]1)c1ccc(F)cc1 was read as CHT allo act inactive, T cruzi repl 5, CHT inh inactive and PolyA inhibitor 23.
For CN(C)c1ncc(CN2CCC(CO)(CCCc3ccccc3)CC2)s1 the results were CHT allo act inactive, T cruzi repl 56*, CHT inh inactive and PolyA inhibitor 7.
CCn1c(CN2CCOCC2)nnc1SCC(=O)Nc1ccc(C(C)=O)cc1 was read as CHT allo act inactive, T cruzi repl 0, CHT inh inactive and PolyA inhibitor 5.
Screening Cc1[nH]c2ccccc2c1CN1CCC(Cc2ccccc2)CC1 returned CHT allo act inactive, T cruzi repl 94*, CHT inh inactive and PolyA inhibitor -6.
For Cc1ccnc(SCc2cc(=O)c(OC(=O)c3ccccc3)co2)n1 the results were CHT allo act inactive, T cruzi repl 1, CHT inh inactive and PolyA inhibitor 5.
`O=C(Nc1nc2ccccc2n1CCOc1ccc(Cl)cc1)c1ccco1` gave CHT allo act inactive, T cruzi repl 57*, CHT inh inactive and PolyA inhibitor -6.
`COc1ccc(C)cc1NC(=O)CNC(c1ccccc1)c1ccc(C)cc1` (stereo not given) gave CHT allo act inactive, T cruzi repl -10, CHT inh inactive and PolyA inhibitor 20.
Screening CCOC(=O)Nc1ccc2c(c1)N(C(=O)CCN1CCOCC1)c1ccccc1S2 returned CHT allo act inactive, T cruzi repl 68*!, CHT inh inactive and PolyA inhibitor 5.
For Cc1ccc(NC(=O)N2CCCC(c3nc(-c4ccc(F)cc4)no3)C2)cc1 (stereo not given) the results were CHT allo act inactive, T cruzi repl 5, CHT inh inactive and PolyA inhibitor 5.
Cc1cc(C(=O)N2CCCC(N3CCN(c4ccccc4C)CC3)C2)n(C)n1 (stereo not given) was read as CHT allo act inactive, T cruzi repl 59*, CHT inh inactive and PolyA inhibitor -8.
`CC(=O)c1ccc(N2CCN(C(=O)CCCn3c(=O)[nH]c4ccccc4c3=O)CC2)cc1` gave CHT allo act inactive, T cruzi repl 15, CHT inh inactive and PolyA inhibitor -2.
Screening O=[N+]([O-])c1cn(-c2nc(-c3ccco3)cc(C(F)(F)F)n2)cn1 returned CHT allo act inactive, T cruzi repl 65*, CHT inh inactive and PolyA inhibitor -2.
`S=C(NCCSCc1c(Cl)cccc1Cl)Nc1ccccc1` gave CHT allo act inactive, T cruzi repl 56* and CHT inh inactive.
For c1ccc(CSc2nc3ccccc3[nH]2)cc1 the results were CHT allo act inactive, T cruzi repl -1, CHT inh inactive and PolyA inhibitor -15.
CCCCCN(C(=O)CCC(=O)OCCOc1cccc(C)c1)c1c(N)n(CCCC)c(=O)[nH]c1=O was read as CHT allo act inactive, T cruzi repl 11, CHT inh inactive and PolyA inhibitor 21.

Source: PubChem BioAssay
